From ChEMBL document CHEMBL3351496, “Inhibition of the ANT(2")-Ia resistance enzyme and rescue of aminoglycoside antibiotic activity by synthetic α-hydroxytropolones” (Bioorg Med Chem Lett, 2014) come the findings set out here.

The source made the active and inactive calls. No cut-off for these calls is given here.

In assay [1] the test system is Escherichia coli. As to the kind of experiment: Antibacterial activity against Escherichia coli BW25113 expressing 2''-O-adenylyltransferase 1a with aadB gene into pGDP4 vector by checkerboard analysis in presence of gentamycin. The assay is classed as functional. A digest of the protocol:
(§1)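 Hyper-permeable E. coli BW25113 made gentamicin-resistant by cloning aadB (ANT(2″)-Ia) into pGDP4. Cells were exposed to serial dilutions of gentamicin crossed with serial dilutions of α-hydroxytropolone in checkerboard format. Growth was scored to give the gentamicin MIC at each inhibitor level and the FICI. Cell survival, as fraction of cells remaining, was scored at the inhibitor-alone concentrations.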

Assay [2] in a line: Binding affinity to Escherichia coli BL21 (lambda DE3) 2''-O-adenylyltransferase 1a by ATP-competitive inhibition assay. Summed up: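 Purified ANT(2″)-Ia expressed in E. coli BL21 (λDE3). Pyrophosphate from kanamycin B adenylation detected by coupled pyrophosphate assay. Ki derived from dose curves with carefully maintained ATP and kanamycin B concentrations. Run only on compounds with IC50 < 200 μM.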

For assay [3], the system named is Escherichia coli. As to the kind of experiment: Antibacterial activity against Escherichia coli BW25113 expressing 2''-O-adenylyltransferase 1a with aadB gene into pGDP4 vector assessed as cell remain at 50 uM. Type of assay: functional. Summed up: as §1
A short description of assay [4]: Inhibition of Escherichia coli BL21 (lambda DE3) 2''-O-adenylyltransferase 1a by EnzChek pyrophosphate assay. Summed up: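 ANT(2″)-Ia overexpressed in E. coli BL21 (λDE3) and purified. Adenylation of kanamycin B followed by detecting the pyrophosphate by-product in 96-well format. ATP at 25 μM. Duplicate serial dilutions of inhibitor; IC50 taken from the dose curves.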

In assay [5] the test system is Escherichia coli. As to the kind of experiment: Antibacterial activity against Escherichia coli BW25113 expressing 2''-O-adenylyltransferase 1a with aadB gene into pGDP4 vector assessed as gentamycin MIC at 12 uM by checkerboard analysis. Type of assay: functional. Summed up: as §1
Assay [6] concerns Escherichia coli. The assay is described as follows: Antibacterial activity against Escherichia coli BW25113 expressing 2''-O-adenylyltransferase with aadB gene into pGDP4 vector. The assay is classed as functional, organism-based. A digest of the protocol:
(§2)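 Gentamicin alone was serially diluted to find its MIC (μg/mL). This was done against E. coli BW25113 carrying aadB in pGDP4 and against wild-type BW25113 without the plasmid.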

In assay [7] the test system is Escherichia coli. The assay is described as follows: Antibacterial activity against wild type Escherichia coli BW25113. Type of assay: functional, organism-based. Summed up:
as §2

For assay [8], the system named is Escherichia coli. The assay is described as follows: Inhibition of Escherichia coli W677/JR76.2 2''-O-adenylyltransferase 1a using [14C]ATP at 5.5 uM by liquid scintillation counting analysis.
The test system of assay [9] is Escherichia coli. As to the kind of experiment: Inhibition of Escherichia coli W677/JR76.2 2''-O-adenylyltransferase 1a using [14C]ATP at 55 uM by liquid scintillation counting analysis.
Assay [10] relates to Escherichia coli. The assay is described as follows: Inhibition of Escherichia coli W677/JR76.2 2''-O-adenylyltransferase 1a using [14C]ATP at 550 uM by liquid scintillation counting analysis.
The test system of assay [11] is Escherichia coli. The assay is described as follows: Inhibition of Escherichia coli W677/JR76.2 2''-O-adenylyltransferase 1a using [14C]ATP at 73 uM by liquid scintillation counting analysis.
Assay [12] concerns Escherichia coli. The assay is described as follows: Inhibition of Escherichia coli W677/JR76.2 2''-O-adenylyltransferase 1a using [14C]ATP at 7.3 uM by liquid scintillation counting analysis.
The subject of assay [13] is Escherichia coli. As to the kind of experiment: Antibacterial activity against Escherichia coli BW25113 expressing 2''-O-adenylyltransferase 1a with aadB gene into pGDP4 vector assessed as cell death at 50 uM. The assay is classed as functional, organism-based. A digest of the protocol:
as §1

The test system of assay [14] is Escherichia coli. The assay is described as follows: Inhibition of Escherichia coli W677/JR76.2 2''-O-adenylyltransferase 1a using [14C]ATP at 730 uM by liquid scintillation counting analysis.
Assay [15] concerns Escherichia coli. The assay is described as follows: Antibacterial activity against Escherichia coli BW25113 expressing 2''-O-adenylyltransferase 1d with aadB gene into pGDP4 vector by checkerboard analysis in presence of gentamycin. The assay is classed as functional.

For `CC(=O)c1cc(O)c(=O)c(O)cc1C`, in the assay on Escherichia coli [1], the “fractional inhibitory concentration index (FICI)” value turned out to be 0.187. This compound also displayed a Ki in [2] of 29 µM. The Activity in the assay with Escherichia coli [3] is reported as 80%. The compound further showed an IC50 in [4] of 50 µM. For the same compound, the MIC with Escherichia coli [5] came to 32 µg/mL.
`Cc1cc(O)c(=O)c(O)cc1-c1ccc(-c2ccccc2)cc1`: in assay [4], the IC50 was above 200 µM.
The compound `Cc1cc(O)c(=O)c(O)cc1C(=O)C1CCCCC1` had an IC50 in assay [4] above 200 µM.
GENTAMICIN: the MIC against Escherichia coli [6] was 64 µg/mL; against Escherichia coli [7], 0.25 µg/mL.
Regarding `Cc1cc(O)c(=O)c(O)cc1-c1cccc2ccccc12`, in [4], the IC50 was above 200 µM.
On to `COCc1cc(O)c(=O)c(O)c(C(=O)OC)c1C(=O)OC`, for which the IC50 in assay [4] is above 200 µM.
On to `Cc1cc(O)c(=O)c(O)cc1-c1ccc(Br)cc1`, for which the “fractional inhibitory concentration index (FICI)” value in the assay with Escherichia coli [1] is 1. The compound also returned a Ki in assay [2] of 5.7 µM. Also, the IC50 in assay [4] was 8 µM.
`COC(=O)c1c(CCl)cc(O)c(=O)c(O)c1C(=O)OC` showed an IC50 in assay [4] above 200 µM.
`Cc1cc(O)c(=O)c(O)cc1C(=O)C(C)C`: the “fractional inhibitory concentration index (FICI)” value with Escherichia coli [1] came to 0.375. The compound further displayed a Ki in assay [2] of 19 µM. This compound also yielded an IC50 in assay [4] of 73 µM.
In assay [4], `Cc1cc(O)c(=O)c(O)cc1-c1ccc(C(F)(F)F)cc1` had an IC50 above 200 µM.
With `Cc1cc(O)c(=O)c(O)cc1C(=O)c1ccccc1`, the IC50 in [4] was above 200 µM.
Still for that read-out and setting: the same measure for `COC(=O)c1c(C)cc(O)c(=O)c(O)c1C(=O)OC`: above 200 µM.
As for `Cc1cc(O)c(=O)c(O)cc1-c1ccc2ccccc2c1`, the IC50 in assay [4] is above 200 µM.
The same measure, in the same setting: the same measure for `Cc1cc(O)c(=O)c(O)cc1C(=O)CC1CCCCC1`: above 200 µM.
Take `O=c1c(O)ccccc1O`: the figures for the inhibition in the assay on Escherichia coli [8], in the assay on Escherichia coli [9] and in the assay on Escherichia coli [10] were 8%, 78% and 100%, respectively.
In the case of `Cc1cc(O)c(=O)c(O)cc1-c1ccc(Cl)cc1`, in the assay with Escherichia coli [1], the “fractional inhibitory concentration index (FICI)” value amounted to 2. For the same compound, the affinity in [2], expressed as Ki, was 6.9 µM. The IC50 in [4] is 9.9 µM.
The compound `COc1cc(C)c(-c2ccc([N+](=O)[O-])cc2)cc(O)c1=O` came in with an IC50 in assay [4] above 200 µM.
Take `Cc1cc(O)c(=O)c(O)cc1-c1ccccc1`: the “fractional inhibitory concentration index (FICI)” value in the assay on Escherichia coli [1] is given as 2. The Ki in [2] came to 25 µM. In [4], the IC50 turned out to be 117 µM.
In turn, `CCOC(=O)c1cc(O)c(=O)c(O)cc1C` showed a half-inhibitory concentration (IC50) in assay [4] above 200 µM.
Regarding `COc1cc(C)c(C(C)=O)cc(O)c1=O`, in assay [4], the IC50 is above 200 µM.
`Cc1cc(O)c(=O)c(O)cc1-c1ccc([N+](=O)[O-])cc1`: the “fractional inhibitory concentration index (FICI)” value in the assay on Escherichia coli [1] stood at 0.5. The Ki in assay [2] was found to be 21.4 µM. The same compound displayed an IC50 in [4] of 20 µM.
`CC(C)c1ccc(O)c(=O)c(O)c1` [BETA-THUJAPLICINOL]: the inhibition with Escherichia coli [11] amounted to 76%; in the assay on Escherichia coli [12], 31%; with Escherichia coli [14], 100%. In addition, the “fractional inhibitory concentration index (FICI)” value in the assay on Escherichia coli [1] is given as 0.375; with Escherichia coli [15] it was 3. For the same compound, the Ki in assay [2] was found to be 6.4 µM. Besides, in the assay with Escherichia coli [13], the outcome was Active. In [4], this compound showed an IC50 of 6.6 µM. For the same compound, in the assay on Escherichia coli [5], the MIC stood at 8 µg/mL.
